15 compounds from ChEMBL document CHEMBL3407352, “Identification of anthranilamide derivatives as potential factor Xa inhibitors: drug design, synthesis and biological evaluation” (Eur J Med Chem, 2015) can be followed below.

Coagulation factor X, sequence (P00742 41-179 limits assumed): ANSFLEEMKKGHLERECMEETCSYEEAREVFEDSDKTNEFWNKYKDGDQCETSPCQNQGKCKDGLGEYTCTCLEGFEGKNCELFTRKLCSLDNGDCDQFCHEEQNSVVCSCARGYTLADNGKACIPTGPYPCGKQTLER
Coagulation factor X, sequence (P00742 235-488 limits assumed): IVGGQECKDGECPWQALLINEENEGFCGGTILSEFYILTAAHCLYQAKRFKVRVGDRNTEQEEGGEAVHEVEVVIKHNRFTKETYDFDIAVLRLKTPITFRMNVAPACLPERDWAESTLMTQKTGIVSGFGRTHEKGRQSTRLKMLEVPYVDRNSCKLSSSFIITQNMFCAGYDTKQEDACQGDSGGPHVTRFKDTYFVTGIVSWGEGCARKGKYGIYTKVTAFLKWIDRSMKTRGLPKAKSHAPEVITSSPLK

One assay addresses Coagulation factor X (Homo sapiens, UniProt P00742). Nature of the assay: Inhibition of human factor 10a using acromogenic substrate S-2222 preincubated for 30 mins before substrate addition measured after 20 mins by spectrophotometry.
By IC50 is commonly meant the concentration that gives 50% inhibition. Regarding `CN1CCC2N=C(C(=O)N[C@@H]3CCCC[C@@H]3CNC(=O)c3ccc(Cl)s3)SC2C1` (stereo partly drawn), it took 27 nM to reach half-maximal inhibition (IC50).

The term Ki denotes the equilibrium dissociation constant of an inhibitor or competing ligand from its target. Read a high Ki as lower affinity. `C[C@@H](C(=O)N1CCOCC1)N1CC[C@H](NS(=O)(=O)C2=Nc3ccc(Cl)cc3C2)C1=O` displayed a Ki of 90 nM.

`COc1ccc(NC(=O)C(=O)Nc2ccc(Cl)cn2)c(C(=O)Nc2ccc(N3CCOCC3=O)cc2)c1` gave an IC50 of 298 nM.

The compound `COc1ccc(NC(=O)C(=O)Nc2ccccc2)c(C(=O)Nc2ccc(N3CCOCC3=O)cc2)c1` returned a 50% inhibitory concentration (IC50) of 1120 nM.

`COc1ccc(NC(=O)C(=O)Nc2ccccc2Cl)c(C(=O)Nc2ccc(N3CCOCC3=O)cc2)c1` had an IC50 of 798 nM.

`COc1ccc(NC(=O)C(=O)Nc2cccc(Cl)c2)c(C(=O)Nc2ccc(N3CCOCC3=O)cc2)c1` displayed a half-maximal inhibitory concentration (IC50) of 621 nM.

For the compound `COc1ccc(NC(=O)C(=O)Nc2ccc(Cl)cc2)c(C(=O)Nc2ccc(N3CCOCC3=O)cc2)c1`, the concentration for half-maximal inhibition (IC50) is 452 nM.

For the compound `COc1ccc(NC(=O)C(=O)Nc2ccc(F)cc2)c(C(=O)Nc2ccc(N3CCOCC3=O)cc2)c1`, it took 678 nM to reach half-maximal inhibition (IC50).

Turning to `COc1ccc(NC(=O)C(=O)Nc2ccccc2OC)c(C(=O)Nc2ccc(N3CCOCC3=O)cc2)c1`, inhibition was half-maximal at 828 nM (IC50).

`COc1ccc(NC(=O)C(=O)Nc2ccc(OC)cc2C(=O)Nc2ccc(N3CCOCC3=O)cc2)cc1` displayed a half-maximal inhibitory concentration (IC50) of 612 nM.

For the compound `COc1ccc(NC(=O)c2ccccc2)c(C(=O)Nc2ccc(N3CCCCC3=O)cc2)c1`, the IC50 is 521 nM.

`COc1ccc(NC(=O)c2ccc(Cl)cc2)c(C(=O)Nc2ccc(N3CCCCC3=O)cc2)c1` returned an IC50 of 23 nM.

`COc1ccc(NC(=O)c2cccc(Cl)c2)c(C(=O)Nc2ccc(N3CCCCC3=O)cc2)c1` yielded an IC50 of 183 nM.

`COc1cccc(C(=O)Nc2ccc(OC)cc2C(=O)Nc2ccc(N3CCCCC3=O)cc2)c1` displayed a half-inhibitory concentration (IC50) of 378 nM.

System in another assay: not listed separately
Nature of the assay: Anticoagulant activity in plasma (unknown origin) assessed as concentration required to double the time for fibrin formation. Format: functional. The method, boiled down:
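Clotting times in plasma on automatic coagulometer per manufacturer's instructions; increasing inhibitor concentrations or solvent added to plasma, incubated 3 min at 37 °C, clotting times compared with appropriate control plasma.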
Take `COc1ccc(NC(=O)c2ccc(Cl)cc2)c(C(=O)Nc2ccc(N3CCCCC3=O)cc2)c1`: the Activity was determined as 8.7 µM.

`COc1ccc(NC(=O)c2ccc(C(=N)N(C)C)cc2)c(C(=O)Nc2ccc(Cl)cn2)c1` [BETRIXABAN]: the Activity came out at 2.4 µM.

The target in the next assay is Prothrombin (Homo sapiens, UniProt P00734). Description: Inhibition of human thrombin using acromogenic substrate S-2238 preincubated for 30 mins before substrate addition measured after 20 mins by spectrophotometry. An outline of the steps:
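Compounds prepared at 10 mM, serially diluted to twelve concentrations in 50 mM Tris-Cl, 100 mM NaCl, 0.1% BSA, pH 7.4; mixed with enzyme (final: human fXa 0.003 U/mL; human thrombin 0.125 U/mL), incubated 30 min at 37 °C. Reaction started with chromogenic substrate (fXa: S-2222; thrombin: S-2238), monitored continuously 20 min at 405 nm; IC50 from mean of duplicates.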
For `COc1ccc(NC(=O)c2ccc(Cl)cc2)c(C(=O)Nc2ccc(N3CCCCC3=O)cc2)c1`, the IC50 amounted to 48000 nM.

In turn, `COc1ccc(NC(=O)c2ccc(C(=N)N(C)C)cc2)c(C(=O)Nc2ccc(Cl)cn2)c1` [BETRIXABAN] registered a half-maximal inhibitory concentration (IC50) of 18000 nM.
